Assay results from ChEMBL document CHEMBL3259575, “Evaluation of a large library of (thiazol-2-yl)hydrazones and analogues as histone acetyltransferase inhibitors: enzyme and cellular studies” (2014).
Active and inactive are the calls of the source. No cut-off for these calls is given here.

Legend:
U-937 [1] = assay: Induction of apoptosis in human U937 cells at 100 uM after 30 hrs by FACS analysis relative to control relative to CPTH6; assay type: functional
[2] = target: Histone acetyltransferase p300 (Homo sapiens) (UniProt Q09472); assay: Inhibition of recombinant human p300 catalytic domain (1284 to 1673 aa) using histone H3 at 400 uM after 1 hr by radiochemical assay in presence of [acetyl-3H]-acetyl coenzyme A
HCT-116 [3] = assay: Induction of apoptosis in human HCT116 cells at 100 uM after 30 hrs by FACS analysis relative to control; assay type: functional
How it was run: (§1)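 Cells cultured at 37 °C, 5% CO2 in RPMI-1640 plus 10% heat-inactivated FBS and antibiotics; treated 30 h; apoptosis read by FACS as the pre-G1 population, compared with untreated control.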

U-937 [4] = assay: Cell cycle arrest at G1 phase in human U937 cells at 100 uM after 30 hrs by propidium iodide-based flow cytometry relative to control; assay type: functional
How it was run: (§2)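 Cells kept at 37 °C, 5% CO2 in RPMI-1640 with 10% heat-inactivated FBS, penicillin, streptomycin, L-glutamine, amphotericin B; plated at 2 × 10^5 cells/mL, exposed 30 h, then suspended in PBS with 0.1% sodium citrate, 0.1% NP40 and propidium iodide; 30 min room temperature in dark; flow cytometry, cell-cycle phase distribution versus untreated control.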

[5] = target: Histone acetyltransferase p300 (Homo sapiens) (UniProt Q09472); assay: Inhibition of recombinant human p300 catalytic domain (1284 to 1673 aa) using histone H3 at 200 uM after 1 hr by radiochemical assay in presence of [acetyl-3H]-acetyl coenzyme A
U-937 [6] = assay: Induction of human U937 cell differentiation assessed as CD11c expression at 100 uM after 30 hrs by propidium iodide-based flow cytometry relative to control; assay type: functional
How it was run: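 U937 cells treated 30 h, then stained 1 h at 4 °C in dark with PE-conjugated anti-CD11c (mouse IgG1-PE isotype for controls), washed, resuspended in PBS with propidium iodide; flow cytometry, CD11c-positive percentage after subtracting PI-positive dead cells, versus control.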

[7] = target: Histone acetyltransferase p300 (Homo sapiens) (UniProt Q09472); assay: Inhibition of recombinant human p300 catalytic domain (1284 to 1673 aa) using histone H3 at 100 uM after 1 hr by radiochemical assay in presence of [acetyl-3H]-acetyl coenzyme A
HCT-116 [8] = assay: Cell cycle arrest at G1 phase in human HCT116 cells at 100 uM after 30 hrs by propidium iodide-based flow cytometry relative to control; assay type: functional; how it was run: as §2
U-937 [9] = assay: Induction of apoptosis in human U937 cells at 100 uM after 30 hrs by FACS analysis relative to control in presence of CPTH6; assay type: functional, cell-based
U-937 [10] = assay: Induction of apoptosis in human U937 cells at 100 uM after 30 hrs by FACS analysis relative to control; assay type: functional; how it was run: as §1
U-937 [11] = assay: Cell cycle arrest in human U937 cells assessed as reduction in cells at S phase at 100 uM after 30 hrs by propidium iodide-based flow cytometry relative to control; assay type: functional; how it was run: as §2
[12] = target: Histone acetyltransferase KAT2B (Homo sapiens) (UniProt Q92831); assay: Inhibition of recombinant human PCAF catalytic domain (492 to 658 aa) using histone H3 at 100 uM after 1 hr by radiochemical assay in presence of [acetyl-3H]-acetyl coenzyme A
Sequence of Histone acetyltransferase KAT2B (Homo sapiens) (Q92831 whole entry, looked up, the tested form may be a part): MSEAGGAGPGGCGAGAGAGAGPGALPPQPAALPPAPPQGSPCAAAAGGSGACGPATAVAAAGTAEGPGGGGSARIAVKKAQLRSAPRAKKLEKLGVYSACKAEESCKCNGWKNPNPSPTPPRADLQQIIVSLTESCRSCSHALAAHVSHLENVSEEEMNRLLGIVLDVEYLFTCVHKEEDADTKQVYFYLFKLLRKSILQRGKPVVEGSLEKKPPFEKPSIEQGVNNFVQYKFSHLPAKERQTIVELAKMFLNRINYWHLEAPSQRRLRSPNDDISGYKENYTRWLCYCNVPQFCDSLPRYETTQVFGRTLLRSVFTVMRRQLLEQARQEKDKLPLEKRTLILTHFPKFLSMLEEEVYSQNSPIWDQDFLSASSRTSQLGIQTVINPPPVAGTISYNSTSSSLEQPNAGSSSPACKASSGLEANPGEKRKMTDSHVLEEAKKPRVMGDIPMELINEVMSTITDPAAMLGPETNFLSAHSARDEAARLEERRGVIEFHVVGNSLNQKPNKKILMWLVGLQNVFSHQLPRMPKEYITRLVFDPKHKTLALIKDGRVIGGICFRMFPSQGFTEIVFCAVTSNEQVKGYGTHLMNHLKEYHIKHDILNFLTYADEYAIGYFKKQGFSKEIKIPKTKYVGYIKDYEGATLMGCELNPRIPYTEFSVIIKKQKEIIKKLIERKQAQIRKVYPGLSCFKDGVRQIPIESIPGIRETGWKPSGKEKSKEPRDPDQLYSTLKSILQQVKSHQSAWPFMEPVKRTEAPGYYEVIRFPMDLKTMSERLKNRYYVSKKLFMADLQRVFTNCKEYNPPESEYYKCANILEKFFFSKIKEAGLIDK

Sequence of Histone acetyltransferase p300 (Homo sapiens) (Q09472 whole entry, the tested form may be a part): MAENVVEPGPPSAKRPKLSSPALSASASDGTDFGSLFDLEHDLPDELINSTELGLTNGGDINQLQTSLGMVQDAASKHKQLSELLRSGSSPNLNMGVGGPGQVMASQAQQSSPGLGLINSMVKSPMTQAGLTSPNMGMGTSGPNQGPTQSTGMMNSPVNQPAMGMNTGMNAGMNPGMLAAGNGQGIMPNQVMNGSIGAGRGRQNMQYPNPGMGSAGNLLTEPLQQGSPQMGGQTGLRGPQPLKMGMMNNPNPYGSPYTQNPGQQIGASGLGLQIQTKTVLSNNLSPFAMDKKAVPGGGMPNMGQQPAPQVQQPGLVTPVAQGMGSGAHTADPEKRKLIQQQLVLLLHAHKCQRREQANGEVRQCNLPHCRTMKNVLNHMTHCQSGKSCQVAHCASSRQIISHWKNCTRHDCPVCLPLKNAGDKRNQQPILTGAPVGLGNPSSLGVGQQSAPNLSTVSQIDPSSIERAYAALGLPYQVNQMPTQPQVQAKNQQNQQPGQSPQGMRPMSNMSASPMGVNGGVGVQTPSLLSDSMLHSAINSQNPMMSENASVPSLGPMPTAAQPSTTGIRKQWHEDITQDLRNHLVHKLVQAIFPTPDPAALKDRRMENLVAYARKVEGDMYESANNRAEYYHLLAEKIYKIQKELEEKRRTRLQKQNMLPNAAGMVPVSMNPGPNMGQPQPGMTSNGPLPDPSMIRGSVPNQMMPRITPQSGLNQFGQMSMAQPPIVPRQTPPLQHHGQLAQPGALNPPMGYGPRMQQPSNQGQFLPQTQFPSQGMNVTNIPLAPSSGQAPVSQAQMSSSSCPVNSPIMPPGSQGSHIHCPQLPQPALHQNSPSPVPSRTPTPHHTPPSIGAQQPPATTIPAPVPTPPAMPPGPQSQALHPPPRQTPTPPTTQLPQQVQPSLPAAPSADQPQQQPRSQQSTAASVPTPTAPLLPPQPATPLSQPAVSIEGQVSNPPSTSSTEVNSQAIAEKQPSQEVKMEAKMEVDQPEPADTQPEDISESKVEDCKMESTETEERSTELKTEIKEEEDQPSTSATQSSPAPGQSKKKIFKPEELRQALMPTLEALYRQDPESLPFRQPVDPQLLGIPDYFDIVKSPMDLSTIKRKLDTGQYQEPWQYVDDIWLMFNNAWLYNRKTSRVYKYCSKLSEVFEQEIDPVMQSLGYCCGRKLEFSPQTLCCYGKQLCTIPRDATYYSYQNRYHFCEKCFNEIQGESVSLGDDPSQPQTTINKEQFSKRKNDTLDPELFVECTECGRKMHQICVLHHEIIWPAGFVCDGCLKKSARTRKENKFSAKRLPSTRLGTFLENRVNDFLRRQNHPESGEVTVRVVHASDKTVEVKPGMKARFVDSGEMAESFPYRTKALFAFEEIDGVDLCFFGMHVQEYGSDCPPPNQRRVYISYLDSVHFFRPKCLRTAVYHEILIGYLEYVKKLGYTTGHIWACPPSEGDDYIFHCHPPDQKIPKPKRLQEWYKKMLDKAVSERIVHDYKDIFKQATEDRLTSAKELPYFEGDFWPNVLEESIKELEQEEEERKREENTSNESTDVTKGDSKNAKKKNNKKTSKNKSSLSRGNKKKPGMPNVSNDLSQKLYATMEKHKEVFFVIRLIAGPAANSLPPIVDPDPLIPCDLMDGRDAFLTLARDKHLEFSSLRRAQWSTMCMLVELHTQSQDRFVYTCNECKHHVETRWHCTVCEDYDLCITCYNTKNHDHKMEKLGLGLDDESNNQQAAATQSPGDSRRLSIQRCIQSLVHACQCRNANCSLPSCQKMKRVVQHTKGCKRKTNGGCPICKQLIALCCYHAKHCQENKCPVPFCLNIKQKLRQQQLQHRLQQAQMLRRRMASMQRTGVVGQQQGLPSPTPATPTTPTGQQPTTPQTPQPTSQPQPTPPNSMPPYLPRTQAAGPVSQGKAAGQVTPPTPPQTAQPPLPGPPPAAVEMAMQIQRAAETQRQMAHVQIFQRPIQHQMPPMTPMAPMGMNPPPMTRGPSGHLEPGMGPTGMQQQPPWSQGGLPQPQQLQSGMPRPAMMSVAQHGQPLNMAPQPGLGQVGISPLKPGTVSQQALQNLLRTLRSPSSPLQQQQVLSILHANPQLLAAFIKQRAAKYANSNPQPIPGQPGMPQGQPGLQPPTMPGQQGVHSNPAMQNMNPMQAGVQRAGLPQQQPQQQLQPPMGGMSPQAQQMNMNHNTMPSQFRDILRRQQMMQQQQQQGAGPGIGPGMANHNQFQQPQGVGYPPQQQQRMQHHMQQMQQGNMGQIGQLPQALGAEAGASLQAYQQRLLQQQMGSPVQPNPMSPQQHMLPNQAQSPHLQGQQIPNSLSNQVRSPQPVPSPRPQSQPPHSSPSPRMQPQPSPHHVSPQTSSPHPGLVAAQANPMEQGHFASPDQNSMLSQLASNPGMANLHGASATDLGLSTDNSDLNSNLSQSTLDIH

Row | Structure (SMILES) | fold change (FC) (U-937 [1]) | inhibition [2] | Activity (HCT-116 [3]) | Activity (U-937 [4]) | inhibition [5] | Activity (U-937 [6]) | inhibition [7] | Activity (HCT-116 [8]) | Activity (U-937 [9]) | Activity (U-937 [10]) | Activity (U-937 [11]) | inhibition [12]
1 | Fc1ccc(-c2csc(NN=C3CCCC3)n2)cc1 | 1.5 | 91% | 10% | Active | 62% | Active | 35% | Active | Active | 44% | Active | 12%
2 | CC1CC/C(=N/Nc2nc(-c3cc4ccccc4oc3=O)cs2)C1 (stereo not drawn) | – | 69% | – | – | 52% | – | 41% | Active | – | – | – | 13%
3 | Clc1ccc(-c2csc(N/N=C\c3c[nH]c4ccccc34)n2)cc1 | 1.5 | 97% | 10% | – | 79% | Active | 61% | – | Active | 44% | – | 0%
4 | C/C(=N/Nc1nc(-c2ccc(Cl)cc2)cs1)c1cc2ccccc2oc1=O | 1.5 | 97% | 10% | – | 86% | Active | 62% | – | Active | 44% | – | 11%
5 | C/C(=N/Nc1nc(-c2ccc(Cl)cc2)cs1)c1ccccn1 | – | 87% | – | Active | 69% | Active | 51% | – | – | – | Active | 10%
6 | CC(C)=NNc1nc(-c2cccc([N+](=O)[O-])c2)cs1 | – | 76% | 10% | – | 54% | – | 33% | Active | – | – | – | 7%
